{"source": "ChEMBL document CHEMBL4000167", "about": "“Chlorotheolides A and B, Spiroketals Generated via Diels-Alder Reactions in the Endophytic Fungus Pestalotiopsis theae” (J Nat Prod, 2016)", "key": {"[1]": {"system": "HeLa", "experiment": "Antiproliferative activity against human HeLa cells at 20 ug/ml after 48 hrs by MTS assay", "type": "functional, cell-based", "outline": "(§1)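 Cells seeded at (2−5) × 10^3 per well in 96-well plates and allowed to attach overnight. Medium was then replaced with medium containing test compound by serial dilution from 100 mM DMSO stocks, or 0.1% DMSO, with cisplatin as positive control. Incubation was 48 h at 37 °C in 5% CO2, then MTS was added for 90 min at 37 °C. Absorbance read at 490 nm; triplicate.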"}, "[2]": {"system": "MCF7", "experiment": "Antiproliferative activity against human MCF7 cells at 20 ug/ml after 48 hrs by MTS assay", "type": "functional, cell-based", "outline": "as §1"}, "[3]": {"system": "HeLa", "experiment": "Induction of autophagy in human HeLa cells assessed as effect on ratio of LC3-2 to actin at 10 uM after 2 hrs by immunoblot method relative to control", "type": "functional", "outline": "(§2)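 Lysis in Tris-HCl pH 7.4 buffer with EDTA, EGTA, DTT, 1% Triton X-100, 1% SDS and protease inhibitors. SDS-PAGE, PVDF transfer, HRP secondary antibodies, ECL detection. LC3-II band expressed as a ratio to actin.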"}, "[4]": {"system": "HeLa", "experiment": "Induction of autophagy in human HeLa cells assessed as effect on ratio of LC3-2 to actin at 20 uM after 2 hrs in presence of chloroquine by immunoblot method relative to control", "type": "functional", "outline": "as §2"}, "[5]": {"system": "HeLa", "experiment": "Induction of autophagy in human HeLa cells assessed as effect on ratio of SQSTM1/p62 to actin at 1 uM after 2 hrs in presence of chloroquine by immunoblot method relative to control", "type": "functional", "outline": "(§3)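 Lysis used Triton X-100/glycerol buffer: 50 mM Tris-HCl pH 7.4, 4 mM EDTA, 2 mM EGTA, 1 mM DTT, 1% Triton X-100, 1% SDS and protease inhibitors. Lysates were run on SDS-PAGE, blotted to PVDF and detected by HRP secondaries with ECL. p62/actin ratio calculated.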"}, "[6]": {"system": "HeLa", "experiment": "Induction of autophagy in human HeLa cells assessed as effect on ratio of LC3-2 to actin at 1 uM after 2 hrs by immunoblot method relative to control", "type": "functional", "outline": "as §2"}, "[7]": {"system": "HeLa", "experiment": "Induction of autophagy in human HeLa cells assessed as effect on ratio of LC3-2 to actin at 20 uM after 2 hrs by immunoblot method relative to control", "type": "functional", "outline": "as §2"}, "[8]": {"system": "HeLa", "experiment": "Induction of autophagy in human HeLa cells assessed as effect on ratio of SQSTM1/p62 to actin at 10 uM after 2 hrs by immunoblot method relative to control", "type": "functional", "outline": "as §3"}, "[9]": {"system": "HeLa", "experiment": "Induction of autophagy in human HeLa cells assessed as effect on ratio of LC3-2 to actin at 10 uM after 2 hrs in presence of chloroquine by immunoblot method relative to control", "type": "functional", "outline": "as §2"}, "[10]": {"system": "HeLa", "experiment": "Induction of autophagy in human HeLa cells assessed as effect on ratio of LC3-2 to actin at 1 uM after 2 hrs in presence of chloroquine by immunoblot method relative to control", "type": "functional", "outline": "as §2"}, "[11]": {"system": "HeLa", "experiment": "Induction of autophagy in human HeLa cells assessed as effect on ratio of SQSTM1/p62 to actin at 10 uM after 2 hrs in presence of chloroquine by immunoblot method relative to control", "type": "functional", "outline": "as §3"}, "[12]": {"system": "HeLa", "experiment": "Induction of autophagy in human HeLa cells assessed as increase in punctate LC3 accumulation at 10 uM after 2 hrs in presence of chloroquine by immunofluorescence method", "type": "functional, cell-based", "outline": "(§4)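 They were fixed in 4% paraformaldehyde and permeabilized in Ca/Mg-free PBS with 0.1% Triton X-100 and 0.5% BSA. Staining used anti-LC3 and Alexa Fluor secondaries, with DAPI mounting. LC3 puncta were counted by fluorescence microscopy.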"}, "[13]": {"system": "HeLa", "experiment": "Induction of autophagy in human HeLa cells assessed as effect on ratio of SQSTM1/p62 to actin at 20 uM after 2 hrs in presence of chloroquine by immunoblot method relative to control", "type": "functional", "outline": "as §3"}, "[14]": {"system": "HeLa", "experiment": "Induction of autophagy in human HeLa cells assessed as accumulation of membrane vacuoles at 10 uM at 2 hrs by transmission electron microscopic method", "type": "functional, cell-based", "outline": "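HeLa cells treated with 10 μM for 2 h, then washed in PBS, trypsinized and pelleted. Pellets fixed in 4% paraformaldehyde at 4 °C overnight and postfixed in 1% OsO4 in cacodylate buffer for 1 h at RT. They were then dehydrated in ethanol, rinsed in propylene oxide and embedded in Spurr resin. Thin sections examined by TEM.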"}, "[15]": {"system": "HeLa", "experiment": "Induction of autophagy in human HeLa cells assessed as effect on ratio of SQSTM1/p62 to actin at 1 uM after 2 hrs by immunoblot method relative to control", "type": "functional", "outline": "as §3"}, "[16]": {"system": "HeLa", "experiment": "Induction of autophagy in human HeLa cells assessed as increase in punctate LC3 accumulation at 10 uM after 2 hrs by immunofluorescence method", "type": "functional, cell-based", "outline": "as §4"}, "[17]": {"system": "HeLa", "experiment": "Induction of autophagy in human HeLa cells assessed as effect on ratio of SQSTM1/p62 to actin at 20 uM after 2 hrs by immunoblot method relative to control", "type": "functional", "outline": "as §3"}, "[18]": {"system": "HeLa", "experiment": "Induction of autophagy in human HeLa cells assessed as effect on ratio of SQSTM1/p62 to actin at 15 uM after 2 hrs by immunoblot method relative to control", "type": "functional", "outline": "as §3"}}, "note": "Calls of active or inactive are those of the source. The rule behind the calls is not given here.", "data": [{"compound": "COC(=O)C1=CC(OC)=C(Cl)C(=O)C12OC(=O)c1c(O)cc(C)cc1O2", "note": "(stereo not given)", "values": [{"measurement": "inhibition", "setting": "[1]", "result": "inactive"}, {"measurement": "inhibition", "setting": "[2]", "result": "inactive"}]}, {"compound": "CCCCCCCC1=COC(=O)[C@]12C[C@]1(C(=O)OC)C=C(OC)[C@@]2(Cl)C(=O)[C@]12OC(=O)c1c(O)cc(C)cc1O2", "values": [{"measurement": "fold change (FC)", "setting": "[3]", "result": 0.79}, {"measurement": "fold change (FC)", "setting": "[4]", "result": 10.86}, {"measurement": "fold change (FC)", "setting": "[5]", "result": 2.84}, {"measurement": "fold change (FC)", "setting": "[6]", "result": 1.03}, {"measurement": "fold change (FC)", "setting": "[7]", "result": 2.9}, {"measurement": "fold change (FC)", "setting": "[8]", "result": 3.61}, {"measurement": "fold change (FC)", "setting": "[9]", "result": 12.53}, {"measurement": "fold change (FC)", "setting": "[10]", "result": 10.98}, {"measurement": "fold change (FC)", "setting": "[11]", "result": 2.19}, {"measurement": "Activity", "setting": "[12]", "result": "Active"}, {"measurement": "fold change (FC)", "setting": "[13]", "result": 1.94}, {"measurement": "Activity", "setting": "[14]", "result": "Active"}, {"measurement": "fold change (FC)", "setting": "[15]", "result": 2.76}, {"measurement": "Activity", "setting": "[16]", "result": "Active"}, {"measurement": "fold change (FC)", "setting": "[17]", "result": 2.84}]}, {"compound": "CCN(CC)CCCC(C)Nc1ccnc2cc(Cl)ccc12", "note": "(stereo not given) [CHLOROQUINE]", "values": [{"measurement": "fold change (FC)", "setting": "[18]", "result": 1.8}]}, {"compound": "C=C(C(=O)O)[C@@H](CCCCCCCC)C(=O)O", "values": [{"measurement": "inhibition", "setting": "[1]", "result": "inactive"}, {"measurement": "inhibition", "setting": "[2]", "result": "inactive"}]}]}
